Test [1] has as its target T1, 5-hydroxytryptamine receptor 2C (Rattus norvegicus, UniProt P08909).
T1 sequence (P08909 whole entry): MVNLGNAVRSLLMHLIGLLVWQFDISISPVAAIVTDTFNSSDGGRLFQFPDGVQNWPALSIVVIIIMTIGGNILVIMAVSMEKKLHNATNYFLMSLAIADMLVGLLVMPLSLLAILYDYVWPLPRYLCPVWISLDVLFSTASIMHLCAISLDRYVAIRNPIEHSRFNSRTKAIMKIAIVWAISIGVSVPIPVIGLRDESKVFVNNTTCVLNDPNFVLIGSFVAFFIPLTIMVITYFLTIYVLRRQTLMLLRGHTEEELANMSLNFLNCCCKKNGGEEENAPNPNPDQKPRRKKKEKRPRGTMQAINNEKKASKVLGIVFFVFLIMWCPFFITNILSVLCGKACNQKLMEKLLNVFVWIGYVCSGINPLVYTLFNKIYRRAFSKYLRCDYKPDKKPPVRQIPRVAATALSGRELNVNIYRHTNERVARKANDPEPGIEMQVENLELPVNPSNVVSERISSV
The test is described as follows: Displacement of [3H]mesulergine from Sprague-Dawley rat brain cortex serotonin 5-HT2C receptor after 15 mins by liquid scintillation counting in presence of 5-HT2A blocker, spiperone. An outline of the steps: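 Male Sprague-Dawley rat frontal cortex membranes (Tris-HCl/EDTA/MgCl2 pH 7.4, ascorbate, pargyline). 100 nM spiperone in all tubes to block 5-HT2A sites. Mianserin defined nonspecific binding. 15 min at 37 °C, PEI-soaked glass fibre filtration. Six compound concentrations in triplicate. Ki by Cheng-Prusoff.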
In general terms: Loss of bound radioactivity is the signal in a displacement assay; it reports binding, not function.

Test [2] deals with 5-hydroxytryptamine receptor 2A (Rattus norvegicus, UniProt P14842). The test is described as follows: Displacement of [3H]ketanserin from Sprague-Dawley rat brain cortex serotonin 5-HT2A receptor after 15 mins by liquid scintillation counting. The following applies: for Ki: read-out: Ki. Put shortly:
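Male Sprague-Dawley rat frontal cortex membranes in 50 mM Tris-HCl, 0.5 mM EDTA, 10 mM MgCl2 pH 7.4, with 0.1% ascorbate and pargyline. 0.4 nM [3H]ketanserin, 5 mg wet tissue, 15 min at 37 °C. Filtered on PEI-soaked glass fibre. Six compound concentrations in triplicate. IC50 converted to Ki by Cheng-Prusoff.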

The target of test [3] is T2, 5-hydroxytryptamine receptor 1A (Rattus norvegicus, UniProt P19327).
T2 sequence (P19327 whole entry): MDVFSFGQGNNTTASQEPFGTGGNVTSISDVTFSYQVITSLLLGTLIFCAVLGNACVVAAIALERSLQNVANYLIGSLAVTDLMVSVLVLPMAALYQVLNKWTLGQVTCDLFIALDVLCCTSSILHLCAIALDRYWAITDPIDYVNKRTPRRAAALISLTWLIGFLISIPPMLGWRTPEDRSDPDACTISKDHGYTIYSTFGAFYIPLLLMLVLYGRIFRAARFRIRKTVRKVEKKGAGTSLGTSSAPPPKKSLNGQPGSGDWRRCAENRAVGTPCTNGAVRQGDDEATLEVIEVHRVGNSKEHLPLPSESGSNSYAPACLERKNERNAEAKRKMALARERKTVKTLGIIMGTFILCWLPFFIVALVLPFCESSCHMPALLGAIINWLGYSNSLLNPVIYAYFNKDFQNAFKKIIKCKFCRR
In words: Displacement of [3H]-8-OH-DPAT from Sprague-Dawley rat brain cortex serotonin 5-HT1A receptor after 30 mins by liquid scintillation counting. The following applies: read-out: Ki. An outline of the steps: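 Male Sprague-Dawley rat (180-220 g) cerebral cortex homogenized in 50 mM Tris-HCl pH 7.7, spun 50,000 g. [3H]-8-OH-DPAT 0.1 nM final, 30 min at 37 °C, GF/B filtration. Test compounds in ethanol or 5% DMSO, six concentrations in triplicate. IC50 by curve fitting, Ki by Cheng-Prusoff using Scatchard-derived KD.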

In test [4] the target is D(1A) dopamine receptor (Rattus norvegicus, UniProt P18901). The test is described as follows: Displacement of [3H]SCH-23390 from rat corpora striatum dopamine D1 receptor after 15 mins by liquid scintillation counting. The following applies: read-out: Ki. Put shortly: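 Rat corpora striata homogenized in 50 mM Tris-HCl pH 7.7, spun twice at 50,000 g. Resuspended in Tris-HCl with NaCl, KCl, CaCl2, MgCl2, ascorbic acid and pargyline. 0.4 nM [3H]SCH-23390 final, 3 mg fresh tissue, 15 min at 37 °C. Nonspecific binding with piflutixol. Ki by Cheng-Prusoff from triplicate six-point curves.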
D(1A) dopamine receptor, sequence (P18901 whole entry): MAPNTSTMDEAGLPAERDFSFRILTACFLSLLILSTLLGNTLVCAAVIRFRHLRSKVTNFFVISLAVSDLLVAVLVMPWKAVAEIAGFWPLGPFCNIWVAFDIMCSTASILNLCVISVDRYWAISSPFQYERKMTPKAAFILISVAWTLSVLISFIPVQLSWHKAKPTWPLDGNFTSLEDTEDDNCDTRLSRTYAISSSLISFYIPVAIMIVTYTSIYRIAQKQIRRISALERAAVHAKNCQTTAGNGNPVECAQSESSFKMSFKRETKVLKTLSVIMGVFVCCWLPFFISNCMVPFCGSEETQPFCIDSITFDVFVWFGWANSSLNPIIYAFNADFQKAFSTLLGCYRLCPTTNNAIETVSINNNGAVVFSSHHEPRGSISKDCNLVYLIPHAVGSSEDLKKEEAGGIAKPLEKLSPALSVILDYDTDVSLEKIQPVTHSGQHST

The target of test [5] is D(2) dopamine receptor (Rattus norvegicus, UniProt P61169). The test is described as follows: Displacement of [3H]spiperone from rat corpora striatum dopamine D2 receptor after 15 mins by liquid scintillation counting. The conditions noted are these: read-out: Ki. An outline of the steps: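 Corpora striata membranes in Tris-HCl buffer containing NaCl, KCl, CaCl2, MgCl2, ascorbic acid and pargyline. [3H]spiperone 0.4 nM final, 3 mg fresh tissue, incubated 15 min at 37 °C. GF/B filtration, scintillation counting. Six concentrations in triplicate. IC50 converted to Ki via Cheng-Prusoff.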
D(2) dopamine receptor, sequence (P61169 whole entry): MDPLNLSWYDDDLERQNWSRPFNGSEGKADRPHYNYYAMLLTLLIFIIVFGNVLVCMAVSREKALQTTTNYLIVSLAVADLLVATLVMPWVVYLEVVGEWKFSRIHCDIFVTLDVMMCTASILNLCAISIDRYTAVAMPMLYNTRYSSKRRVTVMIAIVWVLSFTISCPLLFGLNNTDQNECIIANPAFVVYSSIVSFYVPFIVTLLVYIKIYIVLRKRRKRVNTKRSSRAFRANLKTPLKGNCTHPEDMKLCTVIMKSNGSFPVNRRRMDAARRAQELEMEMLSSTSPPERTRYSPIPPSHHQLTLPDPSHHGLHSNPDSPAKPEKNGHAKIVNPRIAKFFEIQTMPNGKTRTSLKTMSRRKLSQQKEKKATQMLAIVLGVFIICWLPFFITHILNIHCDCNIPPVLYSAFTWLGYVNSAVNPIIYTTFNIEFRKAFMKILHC

Each structure is given as a SMILES string. Where only a bound is given, the exact number is not on record here.

5-hydroxytryptamine receptor 2A, sequence (P14842 whole entry): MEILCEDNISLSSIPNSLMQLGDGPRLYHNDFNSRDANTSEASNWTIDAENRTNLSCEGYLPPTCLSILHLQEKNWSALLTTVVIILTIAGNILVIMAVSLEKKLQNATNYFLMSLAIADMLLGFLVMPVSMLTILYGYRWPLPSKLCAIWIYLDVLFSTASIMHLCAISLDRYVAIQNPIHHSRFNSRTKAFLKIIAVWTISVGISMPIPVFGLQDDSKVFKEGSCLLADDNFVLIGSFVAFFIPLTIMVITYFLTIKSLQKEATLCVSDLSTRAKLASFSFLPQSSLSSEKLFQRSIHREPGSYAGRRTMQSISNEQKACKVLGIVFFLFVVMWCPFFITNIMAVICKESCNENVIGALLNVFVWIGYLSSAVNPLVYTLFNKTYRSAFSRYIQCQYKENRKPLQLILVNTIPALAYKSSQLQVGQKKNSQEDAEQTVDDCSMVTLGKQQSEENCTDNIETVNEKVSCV

In the case of `COc1ccccc1N1CCN(CCCN/C(=N\C#N)c2ccccn2)CC1`, the Ki in test [1] (read-out: Ki) was 1.61 nM; in test [2] it was 0.00157 nM; in test [3] it was 4.68 nM; in test [4], greater than 10000 nM; in test [5] it was greater than 10000 nM. Also, the IC50 in test [2] turned out to be 0.00212 nM.

With `N#C/N=C(\NCCCN1CCN(c2ccccn2)CC1)c1ccccn1`, the Ki in test [1] (read-out: Ki) was greater than 10000 nM; in test [2] it was 1.12 nM; in test [3], 30.6 nM; in test [4] it was greater than 10000 nM; in test [5], greater than 10000 nM.

Take `N#C/N=C(\NCCCN1CCN(c2ncccn2)CC1)c1ccccn1`: the Ki is 22.5 nM in test [1] (read-out: Ki); 0.0161 nM in test [2]; 3080 nM in test [3]; greater than 10000 nM in test [4]; greater than 10000 nM in test [5]. This compound also came in with an IC50 in test [2] of 0.0217 nM.

As to `N#C/N=C(\NCCCN1CCN(c2cccc(C(F)(F)F)c2)CC1)c1ccccn1`, the Ki in test [1] (read-out: Ki) was 1.81 nM; in test [2], 0.000778 nM; in test [3] it was 1.31 nM; in test [4] it was greater than 10000 nM; in test [5], 83.7 nM. Moreover, the half-inhibitory concentration (IC50) in test [2] was 0.00105 nM.

For the compound `Cc1cccc(N2CCN(CCCN/C(=N\C#N)c3ccccn3)CC2)c1C`, the Ki in test [1] (read-out: Ki) is 29.7 nM; in test [2] it was 0.867 nM; in test [3], 30 nM; in test [4] it was greater than 10000 nM; in test [5] it was greater than 10000 nM.

Turning to `CCOc1ccccc1N1CCN(CCCN/C(=N\C#N)c2ccccn2)CC1`, the inhibition constant Ki result is “Not Active” in test [1]; 2730 nM in test [2]; 17.2 nM in test [3]; 52.4 nM in test [4]; greater than 10000 nM in test [5].

Broadly, the Ki is a dissociation constant, usually derived from enzyme kinetics or from competition with a known ligand. Usually IC50 stands for the concentration that gives 50% inhibition. The low end stands for inhibition by little substance, the high end for a need for much substance.
